Assay results gathered from unrelated publications.
Each line is one published result; the experiments were not run side by side.
Target: BDNF/NT-3 growth factors receptor (NTRK2, Homo sapiens, UniProt Q16620)

Structure (SMILES) | test | setting | measurement | value
CN(c1ccnc(CNc2nc(Nc3ccc4c(c3)CC(=O)N4)ncc2C(F)(F)F)n1)S(C)(=O)=O | cell-free assay, competition with immobilised ligand | 1 µM | remaining binding | 21%
Cc1cc(NC(=O)c2cccc3cc(-c4cccc5[nH]nc(N)c45)ccc23)ccc1F | enzyme activity, inhibitor | 0.1 µM | activity vs control | 107%
O=C(Nc1ccc(Oc2ccc(F)cc2)cc1)N1CCc2ncccc2[C@H]1c1ccc(F)cc1 | cell-free assay, competition with immobilised ligand | 1 µM | remaining binding | 84%
Oc1cccc(-c2nc(N3CCOCC3)c3oc4ncccc4c3n2)c1 | cell-free assay | 0.5 µM | remaining signal | 90.2%
O=C(Nc1ccc(Br)cc1)Nc1cccc(C(=O)Nc2ccc3[nH]ncc3c2)c1 | enzyme activity, inhibitor, FRET | 1 µM | inhibition | 15.7%
CCN(CC)CCNC(=O)c1c(C)[nH]c(/C=C2\C(=O)Nc3ccc(F)cc32)c1C | cell-free assay | 0.3 µM | inhibition | 70%
CCC(=O)N[C@@H]1CC[C@H](C(=O)N(C)c2ccc(-c3nc4ccccc4o3)cc2)C1 | cell-free assay, competition with immobilised ligand | 1 µM | remaining binding | 100%
O=C(Nc1cnn(-c2csc(C(=O)NC3COC3)c2)c1)Nc1c(F)cccc1Cl | enzyme activity, inhibitor | 5 µM | remaining activity | 91.5%
Cc1ccc(NC(=O)c2ccc(C)c(C(F)(F)F)c2)cc1C#Cc1nn(C2CCC(O)CC2)c2ncnc(N)c12 (stereo not shown) | cell-free assay | 10 µM | remaining signal | 4%
O=C(Nc1cccc(F)c1)Nc1cccc(C(=O)Nc2ccc3[nH]ncc3c2)c1 | enzyme activity, inhibitor, FRET | 1 µM | inhibition | 19.3%
N#CCCc1ccc2c(c1)-c1[nH]c3ccc([N+](=O)[O-])cc3c1CC(=O)N2 | cell-free assay | 0.5 µM | remaining signal | 86.4%
Cc1cc(-n2nc(Cc3cc(F)cc(C(F)(F)F)c3)nc2C)ccc1C(N)=O | cell-free assay, competition with immobilised ligand | 1 µM | remaining binding | 98%
O=C(Nc1cccc(C(=O)Nc2ccc3[nH]ncc3c2)c1)Nc1ccccc1C(F)(F)F | enzyme activity, inhibitor, FRET | 1 µM | inhibition | 25.7%
O=C1NC(=O)c2cc(Nc3ccc(F)cc3)c(Nc3ccc(F)cc3)cc21 | cell-free assay | 0.5 µM | remaining signal | 91.9%
CCN(CC)c1ccc(C2=NNC(=O)CC2C)cc1[N+](=O)[O-] (stereo not shown) | enzyme activity, inhibitor | 10 µM | remaining activity | 87%
O=C(Nc1ccc2[nH]ncc2c1)c1cccc(NC(=O)c2cc(C(F)(F)F)ccc2F)c1 | enzyme activity, inhibitor, FRET | 1 µM | inhibition | 13.5%
Cc1sc(C(=O)NC2COC2)cc1-n1cc(NC(=O)Nc2c(F)cccc2Cl)cn1 | enzyme activity, inhibitor | 10 µM | remaining activity | 92.4%
O=C(Nc1cccc(C(=O)Nc2ccc3[nH]ncc3c2)c1)Nc1cccc(C(F)(F)F)c1 | enzyme activity, inhibitor, FRET | 1 µM | inhibition | 24.5%
CS(=O)(=O)NCC[C@H](NC(=O)c1cncc2c1cnn2-c1ccc(F)cc1)c1ccnc(S(C)(=O)=O)c1 | cell-free assay, competition with immobilised ligand | 1 µM | remaining binding | 100%
O=C(Cc1ccc(C(F)(F)F)cc1)Nc1cccc(C(=O)Nc2ccc3[nH]ncc3c2)c1 | enzyme activity, inhibitor, FRET | 1 µM | inhibition | 16.8%
CCCOc1ccc([C@@H]2[C@@H](C(=O)O)[C@H](c3ccc4c(c3)OCO4)CN2CC(=O)Nc2c(CC)cccc2CC)cc1 | cell-free assay, competition with immobilised ligand | 1 µM | remaining binding | 100%
Cc1ccc(C(=O)NCc2ccsc2)cc1C#Cc1cn(C(C)C)c2ncnc(N)c12 | enzyme activity, inhibitor | 1 µM | activity vs control | 58%
O=C(Nc1cccc(C(=O)Nc2ccc3[nH]ncc3c2)c1)Nc1ccccc1Cl | enzyme activity, inhibitor, FRET | 1 µM | inhibition | 20.6%
CC(C)(C)c1nc2c(s1)c1nc(N)ncc1c1ccc(NS(=O)(=O)c3c(F)cccc3F)c(F)c12 | enzyme activity, inhibitor, radiometric | 1 µM | remaining activity | 65%
c1ccc(N2CCN(Cc3nc4ccccc4[nH]3)CC2)nc1 | cell-free assay, competition with immobilised ligand | 1 µM | remaining binding | 100%
O=C(Nc1ccc2[nH]ncc2c1)c1cccc(NC(=S)Nc2ccc(F)cc2F)c1 | enzyme activity, inhibitor, FRET | 1 µM | inhibition | 9.64%
CC1=C(C#N)[C@@H](c2ccc3[nH]nc(C)c3c2)C(C#N)=C(c2ccc(Cl)cc2)N1 | cell-free assay, competition with immobilised ligand | 1 µM | remaining binding | 85.2%
COc1cc(Cl)c(C(=O)N[C@@H](CN[C@H]2CC[C@@H](N)CC2)Cc2ccc(C#N)cc2)cc1-c1ccc(CN[C@H](C)c2ccc(C)cc2)o1 | enzyme activity, inhibitor | 1 µM | remaining activity | 64%
